Data as given in paper PMC4279188 (Theranostics, 2015).

Columns and labels:
VEGF = assay: Western blot of HUVECs, VEGF; assay type: cell-based, human; details: co-treatment with PEG-Ex4
Procedure, shortened: (§1)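 HUVEC lysates were prepared in RIPA buffer and protein was quantified by BCA. Proteins were resolved by SDS-PAGE and transferred to nitrocellulose, then blocked in 5% milk. Blots were probed overnight at 4 °C with anti-VEGF or anti-pAkt plus anti-β-actin, followed by secondary antibodies. Detection was by chemiluminescence on X-ray film. pAkt blots were stripped at 50 °C for 30 min and reprobed for total Akt. Data are mean ± SEM.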

Akt = assay: Western blot of HUVECs, phosphorylated Akt; assay type: cell-based, human; details: co-treatment with PEG-Ex4
Procedure, shortened: as §1

[1] = breakdown by dipeptidyl peptidase-4 (DPP4); no reference given for the value; cited from earlier work

Compound: O=c1cc(N2CCOCC2)oc2c(-c3ccccc3)cccc12 [LY294002]
- effect of PEG-Ex4 on VEGF expression in HUVECs, inhibition by co-treatment (VEGF): abolished
- effect of PEG-Ex4 on p-Akt in HUVECs, inhibition by co-treatment (Akt): abolished the effect of PEG-Ex4 on p-Akt

Compound: exendin-4(9-39)
- effect of PEG-Ex4 on VEGF expression in HUVECs, inhibition by co-treatment (VEGF): abolished
- effect of PEG-Ex4 on p-Akt in HUVECs, inhibition by co-treatment (Akt): abolished the effect of PEG-Ex4 on p-Akt

Compound: glucagon-like peptide-1 [GLP-1]
- half-life, in words [1]: a few minutes
